According to ChEMBL document CHEMBL3351764, “Design, synthesis and biological activity of flavonoid derivatives as selective agonists for neuromedin U 2 receptor” (Bioorg Med Chem, 2014):
Activity calls are given as the source filed them. No cut-off for these calls is given here.

What was measured:
[1] = molecular target: T1, Orexin receptor type 2 (Homo sapiens) (UniProt O43614); experiment: Agonist activity at human orexin 2 receptor at 100 uM to 5 mM
T1 sequence (whole entry): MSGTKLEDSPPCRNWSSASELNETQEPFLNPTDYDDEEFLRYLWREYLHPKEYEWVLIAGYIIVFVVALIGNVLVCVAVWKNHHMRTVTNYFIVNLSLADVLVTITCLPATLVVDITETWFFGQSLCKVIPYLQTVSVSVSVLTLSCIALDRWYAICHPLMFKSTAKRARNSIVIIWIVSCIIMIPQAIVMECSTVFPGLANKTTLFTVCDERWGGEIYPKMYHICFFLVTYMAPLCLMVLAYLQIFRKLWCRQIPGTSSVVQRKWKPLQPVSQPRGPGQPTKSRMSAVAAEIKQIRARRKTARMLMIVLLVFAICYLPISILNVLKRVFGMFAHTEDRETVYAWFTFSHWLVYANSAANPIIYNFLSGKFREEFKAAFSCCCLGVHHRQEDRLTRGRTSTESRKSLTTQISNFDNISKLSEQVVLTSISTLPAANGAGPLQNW

[2] = molecular target: Melanocortin receptor 4 (Homo sapiens) (UniProt P32245); experiment: Agonist activity at human MC4 receptor at 100 uM to 5 mM
Melanocortin receptor 4 (Homo sapiens), sequence (P32245 whole entry): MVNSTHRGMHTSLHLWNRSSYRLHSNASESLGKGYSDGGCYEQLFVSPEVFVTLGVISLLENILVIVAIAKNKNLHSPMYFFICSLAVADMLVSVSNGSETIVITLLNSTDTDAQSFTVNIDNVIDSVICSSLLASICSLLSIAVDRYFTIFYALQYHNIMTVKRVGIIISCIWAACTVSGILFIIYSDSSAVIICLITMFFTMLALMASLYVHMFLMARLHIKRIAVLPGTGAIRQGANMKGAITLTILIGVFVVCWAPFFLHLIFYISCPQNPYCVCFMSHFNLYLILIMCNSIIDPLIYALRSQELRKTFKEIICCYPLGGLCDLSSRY

[3] = molecular target: Melanin-concentrating hormone receptor 1 (Homo sapiens) (UniProt Q99705); experiment: Agonist activity at human MCH1 receptor at 100 uM to 5 mM
Melanin-concentrating hormone receptor 1 (Homo sapiens), sequence (Q99705 whole entry): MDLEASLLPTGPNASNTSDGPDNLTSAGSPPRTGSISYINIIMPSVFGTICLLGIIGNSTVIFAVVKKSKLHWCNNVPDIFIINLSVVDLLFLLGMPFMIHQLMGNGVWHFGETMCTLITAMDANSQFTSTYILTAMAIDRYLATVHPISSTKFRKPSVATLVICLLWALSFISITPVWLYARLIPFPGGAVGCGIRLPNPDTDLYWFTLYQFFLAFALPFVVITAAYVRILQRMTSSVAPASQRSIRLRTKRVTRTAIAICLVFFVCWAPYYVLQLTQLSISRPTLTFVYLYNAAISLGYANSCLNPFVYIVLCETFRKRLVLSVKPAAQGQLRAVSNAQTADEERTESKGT

[4] = molecular target: Melanocyte-stimulating hormone receptor (Mus musculus) (UniProt Q01727); experiment: Agonist activity at mouse MC1 receptor at 100 uM to 5 mM
Melanocyte-stimulating hormone receptor (Mus musculus), sequence (Q01727 whole entry, looked up): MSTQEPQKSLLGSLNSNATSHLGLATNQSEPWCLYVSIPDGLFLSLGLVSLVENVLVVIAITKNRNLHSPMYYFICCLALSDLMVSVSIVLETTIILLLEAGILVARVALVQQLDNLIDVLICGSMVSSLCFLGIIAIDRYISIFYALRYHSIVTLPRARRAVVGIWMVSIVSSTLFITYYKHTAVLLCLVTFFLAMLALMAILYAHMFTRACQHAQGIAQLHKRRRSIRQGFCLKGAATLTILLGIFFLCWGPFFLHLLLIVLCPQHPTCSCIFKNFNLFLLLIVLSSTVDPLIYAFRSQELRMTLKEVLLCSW

[5] = molecular target: Glucagon receptor (Homo sapiens) (UniProt P47871); experiment: Agonist activity at human Glu receptor at 100 uM to 5 mM
Glucagon receptor (Homo sapiens), sequence (P47871 whole entry): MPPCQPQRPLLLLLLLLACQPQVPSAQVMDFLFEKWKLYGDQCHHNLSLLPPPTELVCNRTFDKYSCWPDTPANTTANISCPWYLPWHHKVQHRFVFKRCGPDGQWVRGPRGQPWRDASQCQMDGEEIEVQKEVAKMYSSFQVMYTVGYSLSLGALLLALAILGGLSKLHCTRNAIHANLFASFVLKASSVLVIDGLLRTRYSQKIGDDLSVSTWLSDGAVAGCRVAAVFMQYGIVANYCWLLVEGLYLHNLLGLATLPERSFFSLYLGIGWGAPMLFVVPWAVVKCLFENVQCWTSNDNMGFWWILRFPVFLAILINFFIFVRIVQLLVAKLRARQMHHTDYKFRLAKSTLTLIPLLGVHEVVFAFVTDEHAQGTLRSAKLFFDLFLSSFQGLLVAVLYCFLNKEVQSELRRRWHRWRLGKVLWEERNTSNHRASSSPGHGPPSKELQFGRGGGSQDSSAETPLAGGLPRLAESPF

[6] = molecular target: T2, Neuromedin-U receptor 1 (Homo sapiens) (UniProt Q9HB89); experiment: Agonist activity at human NMU1 receptor at 100 uM to 5 mM
T2 sequence (whole entry): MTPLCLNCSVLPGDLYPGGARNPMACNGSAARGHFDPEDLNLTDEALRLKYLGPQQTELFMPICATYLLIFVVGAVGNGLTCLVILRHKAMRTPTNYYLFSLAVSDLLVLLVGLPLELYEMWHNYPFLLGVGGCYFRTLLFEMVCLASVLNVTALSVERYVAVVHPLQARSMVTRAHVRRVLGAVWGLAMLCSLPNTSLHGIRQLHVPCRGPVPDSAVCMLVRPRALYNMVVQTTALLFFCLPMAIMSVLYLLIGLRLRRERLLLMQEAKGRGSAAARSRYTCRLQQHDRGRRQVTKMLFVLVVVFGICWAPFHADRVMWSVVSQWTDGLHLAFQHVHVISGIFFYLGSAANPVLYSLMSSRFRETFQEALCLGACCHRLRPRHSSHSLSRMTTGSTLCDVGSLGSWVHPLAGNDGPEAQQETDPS

[7] = molecular target: T3, Adenosine receptor A1 (Homo sapiens) (UniProt P30542); experiment: Agonist activity at human A1 receptor at 100 uM to 5 mM
T3 sequence (whole entry): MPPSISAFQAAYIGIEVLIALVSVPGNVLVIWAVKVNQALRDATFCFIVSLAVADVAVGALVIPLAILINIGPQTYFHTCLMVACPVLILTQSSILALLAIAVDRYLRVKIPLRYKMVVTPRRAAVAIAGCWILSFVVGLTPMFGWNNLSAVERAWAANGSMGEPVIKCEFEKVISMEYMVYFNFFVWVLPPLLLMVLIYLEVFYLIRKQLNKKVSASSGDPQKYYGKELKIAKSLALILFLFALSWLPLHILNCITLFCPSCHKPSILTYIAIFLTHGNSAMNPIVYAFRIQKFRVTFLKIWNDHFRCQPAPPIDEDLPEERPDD

[8] = molecular target: T4, C5a anaphylatoxin chemotactic receptor 1 (Homo sapiens) (UniProt P21730); experiment: Agonist activity at human C5a receptor at 100 uM to 5 mM
T4 sequence (whole entry): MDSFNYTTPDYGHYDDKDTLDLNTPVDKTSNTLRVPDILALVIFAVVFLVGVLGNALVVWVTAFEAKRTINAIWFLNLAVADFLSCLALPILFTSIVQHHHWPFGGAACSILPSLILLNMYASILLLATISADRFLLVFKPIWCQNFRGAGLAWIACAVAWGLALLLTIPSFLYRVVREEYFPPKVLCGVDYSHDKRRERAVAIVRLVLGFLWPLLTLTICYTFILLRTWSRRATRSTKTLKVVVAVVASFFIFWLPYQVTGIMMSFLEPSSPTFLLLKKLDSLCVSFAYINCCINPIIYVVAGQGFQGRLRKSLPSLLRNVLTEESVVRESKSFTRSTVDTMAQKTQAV

Neuromedin-U receptor 2 = Neuromedin-U receptor 2 (Homo sapiens, UniProt Q9GZQ4); experiment: Agonist activity at human NMU2R transfected in HEK293 cells after 7 hrs by luciferase reporter gene assay; assay type: cell-based
Neuromedin-U receptor 2, sequence (Q9GZQ4 whole entry): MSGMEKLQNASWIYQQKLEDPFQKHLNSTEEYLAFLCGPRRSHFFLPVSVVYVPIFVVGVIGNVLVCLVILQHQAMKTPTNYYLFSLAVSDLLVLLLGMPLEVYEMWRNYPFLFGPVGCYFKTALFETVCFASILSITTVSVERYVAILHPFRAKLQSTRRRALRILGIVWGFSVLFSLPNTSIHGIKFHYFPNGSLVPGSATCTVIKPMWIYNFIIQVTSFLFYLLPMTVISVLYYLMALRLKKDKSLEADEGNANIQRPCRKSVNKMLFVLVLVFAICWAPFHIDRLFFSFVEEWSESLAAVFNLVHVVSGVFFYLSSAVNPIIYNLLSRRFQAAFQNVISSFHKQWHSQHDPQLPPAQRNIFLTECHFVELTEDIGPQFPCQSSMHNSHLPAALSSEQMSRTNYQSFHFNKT
Procedure, shortened: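 HEK-293 cells were stably co-transfected with a reporter gene construct and human NMU2R cDNA in pcDNA3.1(+), maintained under G418 selection at 37 °C in 5% CO2, then seeded and incubated overnight. Compounds were added at various concentrations for 7 h at 37 °C, followed by Bright-Glo luciferase read-out. Forskolin and NMU served as positive controls. EC50 was fitted by four-parameter logistic regression; means ± SEM of three independent experiments.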

[9] = molecular target: T5, Adenosine receptor A3 (Homo sapiens) (UniProt P0DMS8); experiment: Agonist activity at human A3 receptor at 100 uM to 5 mM
T5 sequence (whole entry): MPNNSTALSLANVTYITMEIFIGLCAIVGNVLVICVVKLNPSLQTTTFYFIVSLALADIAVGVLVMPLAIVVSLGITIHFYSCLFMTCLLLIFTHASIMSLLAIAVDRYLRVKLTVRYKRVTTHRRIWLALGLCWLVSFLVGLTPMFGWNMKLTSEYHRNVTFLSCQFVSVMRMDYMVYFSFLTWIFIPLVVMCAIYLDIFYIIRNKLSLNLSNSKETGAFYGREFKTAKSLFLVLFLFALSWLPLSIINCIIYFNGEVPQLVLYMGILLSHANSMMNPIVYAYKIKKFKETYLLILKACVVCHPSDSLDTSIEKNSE

[10] = molecular target: Melanocortin receptor 3 (Mus musculus) (UniProt P33033); experiment: Agonist activity at mouse MC3 receptor at 100 uM to 5 mM
Melanocortin receptor 3 (Mus musculus), sequence (P33033 whole entry): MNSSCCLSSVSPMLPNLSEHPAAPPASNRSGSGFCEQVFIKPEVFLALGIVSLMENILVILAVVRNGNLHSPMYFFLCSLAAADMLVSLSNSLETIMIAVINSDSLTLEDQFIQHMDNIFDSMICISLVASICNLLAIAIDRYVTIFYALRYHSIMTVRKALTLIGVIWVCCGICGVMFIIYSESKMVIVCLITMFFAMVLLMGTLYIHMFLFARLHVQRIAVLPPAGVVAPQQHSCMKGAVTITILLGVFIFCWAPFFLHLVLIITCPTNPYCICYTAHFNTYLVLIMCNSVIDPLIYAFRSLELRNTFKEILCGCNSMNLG

Row | Structure (SMILES) | Activity [1] | Activity [2] | Activity [3] | Activity [4] | Activity [5] | Activity [6] | Activity [7] | EC50 (Neuromedin-U receptor 2; hek293) | Activity [9] | Activity [10] | EC50 (Neuromedin-U receptor 2; read-out: EC50) | Activity [8]
1 | CCOC(=O)COc1c(-c2cc(Br)ccc2F)oc2ccccc2c1=O | inactive | inactive | inactive | inactive | inactive | inactive | inactive | Not Active | inactive | inactive | – | inactive
2 | O=c1cc(-c2ccc(Cl)cc2Cl)oc2ccccc12 | inactive | inactive | inactive | inactive | inactive | inactive | inactive | Not Active | inactive | inactive | – | inactive
3 | CCN(CC)c1ccc(-c2oc3ccccc3c(=O)c2O)cc1 | inactive | inactive | inactive | inactive | inactive | inactive | inactive | Not Active | inactive | inactive | – | inactive
4 | COc1c(-c2cc(Br)ccc2F)oc2ccccc2c1=O | inactive | inactive | inactive | inactive | inactive | inactive | inactive | Not Active | inactive | inactive | – | inactive
5 | COc1ccc(-c2oc3ccccc3c(=O)c2O)cc1O | inactive | inactive | inactive | inactive | inactive | inactive | inactive | Not Active | inactive | inactive | – | inactive

Continued, in another order:

Row | Activity [1] | Activity [2] | Activity [3] | Activity [4] | Activity [5] | Activity [6] | Activity [7] | EC50 (Neuromedin-U receptor 2; hek293) | Activity [9] | Activity [10] | EC50 (Neuromedin-U receptor 2; read-out: EC50) | Structure (SMILES) | Activity [8]
6 | inactive | inactive | inactive | inactive | inactive | inactive | inactive | Not Active | inactive | inactive | – | O=c1c(O)c(-c2cccc(Cl)c2)oc2ccccc12 | inactive
7 | inactive | inactive | inactive | inactive | inactive | inactive | inactive | Not Active | inactive | inactive | – | O=c1c(O)c(-c2cccc(Br)c2)oc2ccccc12 | inactive
8 | inactive | inactive | inactive | inactive | inactive | inactive | inactive | – | inactive | inactive | 31.1 µM | O=c1c(O)c(-c2cccc(Cl)c2F)oc2ccccc12 | inactive
9 | inactive | inactive | inactive | inactive | inactive | inactive | inactive | Not Active | inactive | inactive | – | Fc1ccccc1C1C=Cc2ccccc2O1 (racemic) | inactive
